For test [1], the target named is Interleukin-1 receptor-associated kinase 4 (Homo sapiens) (UniProt Q9NWZ3). Nature of the test: Inhibition of IRAK4 (unknown origin) at 250 nM by radioactive filter-binding assay. The gist of the method: (§1)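 Panel profiling of one compound against 50 kinases, carried out in duplicate at the International Centre for Protein Kinase Profiling. Radioactive filter-binding format.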

For test [2], the target named is Mitogen-activated protein kinase kinase kinase 11 (Homo sapiens) (UniProt Q16584). As to the kind of experiment: Inhibition of MLK3 (unknown origin) at 2 uM by radioactive filter-binding assay. An outline of the steps: as §1
Sequence of Mitogen-activated protein kinase kinase kinase 11 (Homo sapiens) (Q16584 whole entry, looked up): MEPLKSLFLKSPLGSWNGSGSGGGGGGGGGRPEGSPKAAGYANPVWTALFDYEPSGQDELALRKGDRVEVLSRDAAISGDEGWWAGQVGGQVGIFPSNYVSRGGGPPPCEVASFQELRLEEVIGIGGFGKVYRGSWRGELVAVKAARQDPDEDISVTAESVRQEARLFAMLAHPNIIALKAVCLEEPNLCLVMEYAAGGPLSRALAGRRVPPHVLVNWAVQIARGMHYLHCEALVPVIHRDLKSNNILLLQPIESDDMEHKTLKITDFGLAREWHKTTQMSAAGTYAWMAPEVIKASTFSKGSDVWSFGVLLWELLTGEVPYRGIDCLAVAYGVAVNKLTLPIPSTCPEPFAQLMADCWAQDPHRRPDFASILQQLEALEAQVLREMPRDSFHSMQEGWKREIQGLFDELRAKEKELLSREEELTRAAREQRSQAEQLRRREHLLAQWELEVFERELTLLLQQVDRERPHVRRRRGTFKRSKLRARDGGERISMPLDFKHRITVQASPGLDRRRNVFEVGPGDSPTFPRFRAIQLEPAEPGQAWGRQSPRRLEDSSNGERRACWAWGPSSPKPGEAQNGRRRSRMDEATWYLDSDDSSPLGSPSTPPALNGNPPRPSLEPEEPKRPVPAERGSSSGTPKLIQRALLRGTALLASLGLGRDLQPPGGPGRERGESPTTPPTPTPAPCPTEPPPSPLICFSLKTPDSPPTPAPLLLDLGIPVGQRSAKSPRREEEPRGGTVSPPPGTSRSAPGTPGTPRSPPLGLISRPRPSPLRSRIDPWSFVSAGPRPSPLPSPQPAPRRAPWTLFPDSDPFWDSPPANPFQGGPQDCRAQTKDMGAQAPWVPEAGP
For test [3], the target named is T1, Serine/threonine-protein kinase ULK1 (Homo sapiens, UniProt O75385).
T1 sequence (O75385 whole entry): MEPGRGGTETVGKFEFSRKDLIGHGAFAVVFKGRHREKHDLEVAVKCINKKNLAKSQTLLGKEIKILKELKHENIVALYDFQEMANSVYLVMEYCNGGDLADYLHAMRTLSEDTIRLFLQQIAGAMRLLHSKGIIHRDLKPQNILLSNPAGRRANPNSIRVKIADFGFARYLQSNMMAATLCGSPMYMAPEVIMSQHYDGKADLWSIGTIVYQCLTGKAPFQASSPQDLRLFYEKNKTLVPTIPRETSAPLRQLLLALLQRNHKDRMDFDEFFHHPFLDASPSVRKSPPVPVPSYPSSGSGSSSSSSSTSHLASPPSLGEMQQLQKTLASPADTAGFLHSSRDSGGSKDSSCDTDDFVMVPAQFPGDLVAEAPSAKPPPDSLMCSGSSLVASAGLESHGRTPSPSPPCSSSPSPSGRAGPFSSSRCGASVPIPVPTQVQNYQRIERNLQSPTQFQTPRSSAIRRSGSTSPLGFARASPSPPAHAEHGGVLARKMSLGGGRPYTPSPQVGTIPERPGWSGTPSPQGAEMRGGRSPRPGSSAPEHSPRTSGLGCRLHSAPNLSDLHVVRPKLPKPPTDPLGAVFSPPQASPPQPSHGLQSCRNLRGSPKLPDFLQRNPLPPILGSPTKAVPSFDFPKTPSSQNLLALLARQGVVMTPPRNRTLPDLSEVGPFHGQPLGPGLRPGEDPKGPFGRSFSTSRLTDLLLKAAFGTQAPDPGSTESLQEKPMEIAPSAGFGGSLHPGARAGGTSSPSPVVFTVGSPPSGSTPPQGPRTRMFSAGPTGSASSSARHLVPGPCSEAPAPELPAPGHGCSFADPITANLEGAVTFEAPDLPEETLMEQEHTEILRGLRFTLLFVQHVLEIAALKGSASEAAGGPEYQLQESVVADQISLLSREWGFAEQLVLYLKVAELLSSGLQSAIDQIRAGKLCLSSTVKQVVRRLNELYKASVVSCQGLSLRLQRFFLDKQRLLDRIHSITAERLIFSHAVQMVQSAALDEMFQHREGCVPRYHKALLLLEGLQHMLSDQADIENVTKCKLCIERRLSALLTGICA
As to the kind of experiment: Inhibition of SUMO-tagged ULK1 (unknown origin) kinase domain expressed in KRX cells using [32P]-gamma-ATP and myelin basic protein substrate incubated for 7 mins. Format: cell-based. An outline of the steps: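 Enzyme at 5 nM with 50 µM cold ATP, 0.05 µCi/µl 32P-γ-ATP and 20 µM myelin basic protein as substrate. Reactions were spotted onto nitrocellulose, washed three times in 1% phosphoric acid, dried and imaged by phosphorimager. IC50 from curve fitting; duplicate.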

Sequence of Interleukin-1 receptor-associated kinase 4 (Homo sapiens) (Q9NWZ3 whole entry): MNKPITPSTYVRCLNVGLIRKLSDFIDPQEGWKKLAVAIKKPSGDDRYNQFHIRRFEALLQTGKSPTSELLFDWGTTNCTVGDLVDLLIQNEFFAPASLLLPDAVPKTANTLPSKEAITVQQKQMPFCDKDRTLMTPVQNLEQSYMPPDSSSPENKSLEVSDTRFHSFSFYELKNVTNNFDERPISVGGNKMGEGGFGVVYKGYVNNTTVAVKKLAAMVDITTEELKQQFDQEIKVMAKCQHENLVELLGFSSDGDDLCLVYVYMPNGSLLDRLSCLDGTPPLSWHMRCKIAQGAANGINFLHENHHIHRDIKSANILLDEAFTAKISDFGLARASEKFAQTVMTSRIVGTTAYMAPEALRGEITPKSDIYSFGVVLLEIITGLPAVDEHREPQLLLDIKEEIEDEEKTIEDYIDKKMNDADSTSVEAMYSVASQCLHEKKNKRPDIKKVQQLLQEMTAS

As to `c1ccc2c(Nc3cc(C4CCC4)[nH]n3)nc(Nc3ccc4[nH]cnc4c3)nc2c1`, in test [1], the inhibition is greater than 80%.

Take `NCCCNc1nc(Nc2cccc(NC(=O)N3CCCC3)c2)ncc1I`: in test [2], the inhibition was greater than 80%. This compound also returned a half-inhibitory concentration (IC50) in test [3] of 120 nM.
